Results on 10 molecules are retold here after ChEMBL document CHEMBL3817814, “Development and Characterization of a Potent Free Fatty Acid Receptor 1 (FFA1) Fluorescent Tracer” (J Med Chem, 2016).

Some results are limits rather than exact numbers.

The target of assay [1] is T1, Free fatty acid receptor 1 (Homo sapiens, UniProt O14842). The assay is described as follows: Binding affinity to N-terminal NLUC-tagged FFA1 receptor (unknown origin) expressed in human Flp-In T-REX-293 cell membrane coexpressing mGluR5 incubated for 1 hr by equilibrium BRET assay. Format: cell membranes. The essentials:
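Membranes from NLUC-FFA1 Flp-In T-REx 293 cells (induced 24 h, 100 ng/ml doxycycline) were used at 5 µg protein/well in 50 mM HEPES, 100 mM NaCl, 10 mM CaCl2, 10 mM MgCl2. Varying tracer concentrations, up to 100 nM, were incubated 1 h at 25 °C, with 10 µM unlabeled agonist defining non-specific binding. Nano-Glo (1:800 final) was added, then 460/545 nm emission read after 5 min. Kd came from saturation fits.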
In general terms: Bioluminescence resonance energy transfer reports proximity on the nanometre scale.

Assay [2] addresses T1, Free fatty acid receptor 1. The assay is described as follows: Binding affinity to N-terminal NLUC-tagged FFA1 receptor (unknown origin) expressed in human Flp-In T-REX-293 cell membrane coexpressing mGluR5 preincubated for 5 mins followed by TUG-905 addition measured after 15 mins by kinetic BRET assay. The format is cell membranes. The gist of the method:
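Membranes (2.5 µg protein/well) were pre-incubated 5 min at 25 °C with Nano-Glo (1:800 final), and 460/545 nm emission was read every 20 s at 25 °C. After 60 s, tracer (100 nM final) was injected; 5 min later 10 µM unlabeled agonist was injected and reading continued 15 min. Non-specific signal from wells pre-dosed with unlabeled agonist was subtracted, giving koff and kon.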

Assay [3] deals with T1, Free fatty acid receptor 1. The assay is described as follows: Agonist activity at eYFP-tagged FFA1 receptor (unknown origin) expressed in human Flp-In T-REX-293 cells measured for 90 secs by Fura-2 AM dye based calcium mobilization assay. Format: functional, cell-based. The essentials: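 Flp-In T-REx 293 cells with doxycycline-inducible FFA1-eYFP were plated 50,000/well and induced with 100 ng/ml doxycycline 24 h before assay. Cells were Fura-2 AM loaded 45 min, washed three times and kept 15 min in HBSS. […] Mean ± S.E.M., n=3.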
A general note: Calcium assays in cells follow changes in intracellular calcium, usually with a dye or a luminescent sensor.

The target in assay [4] is T1, Free fatty acid receptor 1. The assay is described as follows: Agonist activity at human C-terminal eYFP-tagged FFA1 receptor expressed in HEK-293 cells assessed as beta-arrestin2 recruitment incubated for 5 mins by BRET assay relative to TUG-770. The note with it: HEK293. Format: cell-based. (Recruitment of arrestin is a read-out of receptor activation apart from second messengers.)

Assay [5] addresses T1, Free fatty acid receptor 1. As to the kind of experiment: Agonist activity at FFA1 receptor (unknown origin) expressed in human […] cells measured for 90 secs by Fura-2 AM dye based calcium mobilization assay relative to TUG-770. The format is functional, cell-based. The essentials:
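Untagged FFA1 constitutively expressed in N1-FFA1 cells, plated 15,000/well 24 h ahead. Cells loaded 45 min with Fura-2 AM, washed three times, then held 15 min in HBSS. Emission at 510 nm from 340/380 nm excitation was recorded before and for 90 s after compound addition. The peak 340/380 ratio gave concentration-response curves.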

Assay [6] addresses T1, Free fatty acid receptor 1. The assay is described as follows: Agonist activity at human C-terminal eYFP-tagged FFA1 receptor expressed in HEK-293 cells assessed as beta-arrestin2 recruitment incubated for 5 mins by BRET assay. Format: cell-based, HEK293.
The target in assay [7] is T1, Free fatty acid receptor 1. The assay is described as follows: Displacement of 3-(2-Fluoro-4-((2'-methyl-4'-(2-(2-((7-nitrobenzo[c][1,2,5]-oxadiazol-4-yl)amino)ethoxy)ethoxy)-[1,1'-biphenyl]-3-yl)-methoxy)phenyl)propanoic acid from N-terminal NLUC-tagged FFA1 receptor (unknown origin) expressed in human Flp-In T-REX-293 cell membrane coexpressing mGluR5 incubated for 1 hr by equilibrium BRET assay. Format: cell membranes.

Assay [8] concerns the target T1, Free fatty acid receptor 1. As to the kind of experiment: Agonist activity at FFA1 receptor (unknown origin) expressed in human […] cells measured for 90 secs by Fura-2 AM dye based calcium mobilization assay. The format is functional, cell-based. The essentials:
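N1-FFA1 cells constitutively expressing untagged FFA1 were plated 24 h before the assay. They were loaded with Fura-2 AM for 45 min, washed three times, and held 15 min in HBSS. Fura-2 emission at 510 nm (340 or 380 nm excitation) was read before and for 90 s after compound addition. The peak 340/380 ratio gave concentration-response curves for potency.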

T1 sequence (O14842 whole entry): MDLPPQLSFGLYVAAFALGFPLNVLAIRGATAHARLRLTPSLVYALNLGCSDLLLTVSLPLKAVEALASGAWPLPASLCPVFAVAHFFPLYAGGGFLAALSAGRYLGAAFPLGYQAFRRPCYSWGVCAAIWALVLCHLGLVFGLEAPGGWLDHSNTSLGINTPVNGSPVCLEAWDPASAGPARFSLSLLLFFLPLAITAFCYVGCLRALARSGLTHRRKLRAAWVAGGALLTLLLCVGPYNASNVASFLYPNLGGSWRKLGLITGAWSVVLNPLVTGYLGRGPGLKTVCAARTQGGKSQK

What is called Kd is the free concentration of one partner at which half of the binding sites on the other are occupied at equilibrium, for simple one-to-one binding. As usually defined, the EC50 is the midpoint of the concentration-response curve. As to `Cc1cc(OCCOCCNc2ccc([N+](=O)[O-])c3nonc23)ccc1-c1cccc(COc2ccc(CCC(=O)O)c(F)c2)c1`, the Kd was found to be 7.4 nM in assay [1] and 4 nM in assay [2]. Moreover, the EC50 in assay [3] came out at 187 nM.
What is called Emax is the size of the effect at its maximum, as opposed to the concentration needed. As to `Cc1ccccc1-c1cccc(CNc2ccc(CCC(=O)O)cc2)c1`, the Emax in assay [4] worked out at 114%.
For `Cc1cc(OCCCS(C)(=O)=O)cc(C)c1-c1cccc(COc2ccc3c(c2)OC[C@H]3CC(=O)O)c1`, the maximal effect (Emax) in assay [5] stood at 108%; in assay [4], 89%.
For `N#CCc1ccccc1C#Cc1ccc(CCC(=O)O)cc1`, in assay [4], the Emax was 95%.
As usually defined, the Ki is the equilibrium dissociation constant of an inhibitor or competing ligand from its target. For `Cc1ccccc1C#Cc1ccc(CCC(=O)O)cc1`, in assay [6], the EC50 was 67.6 nM. For the same molecule, in assay [7], the Ki is 631 nM. Moreover, the maximal response (Emax) in assay [4] is 100%.
As for `O=C(O)CCc1ccc(C#Cc2cccc(OCCOCCNc3ccc([N+](=O)[O-])c4nonc34)c2)cc1F`, the EC50 in assay [3] was more than 1000 nM.
On to `O=C(O)CCc1ccc(OCc2ccccc2)cc1` [BENZYLOXYPHENYLPROPANOIC ACID], for which the inhibition constant (Ki) in assay [7] is 13800 nM. In addition, the Emax in assay [4] is 90%.
As a reminder, the pKb is the Kb on a negative log10 scale, so that one unit is a factor of ten. Lower therefore signals a large Kb. On to `CCCCCCCCCCCC(=O)O` [DODECANOATE], for which the Emax stood at 116% in assay [5] and 130% in assay [4]. The EC50 in assay [6] was 7940 nM; in assay [8] it was 759 nM. For the same molecule, the pKb in assay [7] was determined as 4.46.
Molecule `O=C(O)CCc1ccc(NCc2cccc(Oc3ccccc3)c2)cc1` [GW9508] gave a Ki in assay [7] of 219 nM. Also, the Emax in assay [4] was 86%.
`Cc1cc(Oc2ncc(C(F)(F)F)cc2Cl)ccc1CC1SC(=O)NC1=O` (stereo not drawn): in assay [6], the concentration giving a half-maximal response (EC50) is 55 nM. The molecule further showed a Ki in assay [7] of 69.2 nM. Also, the Emax in assay [4] worked out at 95%.
